# Data reported in ChEMBL document CHEMBL5058577, “EUbOPEN Chemogenomics Library 2 (Multiplex)” (2022).
# System: HEK-293T
# Assay: Multiplex assay against HEK293T
# Format: toxicity, cell-based
# Settings: human
# Outline: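 With compound added, live cells were imaged on a CQ1 microscope at 37°C and 5% CO2; staining with Hoechst33342, BioTracker Green Microtubule Cytoskeleton Dye, MitoTracker Red and Annexin V Alexa Fluor 680 had been done at seeding. The CellPathfinder machine-learning gating scheme split cells into Hoechst high-intensity objects or normal cells, normal cells into healthy, pyknosed or fragmented nuclei, and pyknosed cells into mitotic or apoptotic. The tubulin, mitochondrial-mass and membrane-permeability phenotypes are per cents of healthy-nucleus cells.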
# [1] = 12 h, 1 µM, compound concentration 1 uM, replicate 1
# [2] = 12 h, 1 µM, compound concentration 1 uM, replicate 2
# [3] = 12 h, 10 µM, compound concentration 10 uM, replicate 1
# [4] = 12 h, 10 µM, compound concentration 10 uM, replicate 2
# [5] = 24 h, 1 µM, compound concentration 1 uM, replicate 1
# [6] = 24 h, 1 µM, compound concentration 1 uM, replicate 2
# [7] = 24 h, 10 µM, compound concentration 10 uM, replicate 1
# [8] = 24 h, 10 µM, compound concentration 10 uM, replicate 2
# [9] = 48 h, 1 µM, compound concentration 1 uM, replicate 1
# [10] = 48 h, 1 µM, compound concentration 1 uM, replicate 2
# [11] = 48 h, 10 µM, compound concentration 10 uM, replicate 1
# [12] = 48 h, 10 µM, compound concentration 10 uM, replicate 2
compound,measurement,setting,value
Cc1c(CC(=O)O)c2cccnc2n1Cc1ccc(S(C)(=O)=O)cc1C(F)(F)F [FEVIPIPRANT],Population Apoptotic (%),[1],27%
same,Population Fragmented Nuclei (%),[1],6%
same,Population Healthy Nuclei (%),[1],83%
same,Population Hoechst High Intensity Objects (%),[1],5%
same,Population Membrane Permeable-Phenotype (%),[1],0%
same,Population Mitochondria Different-Phenotype (%),[1],32%
same,Population Mitotic Cells (%),[1],72%
same,Population Normal (%),[1],94%
same,Population Pyknosed Nuclei (%),[1],9%
same,Population Tubulin-Different-Phenotype (%),[1],22%
same,Total Cell Count,[1],471
same,Population Apoptotic (%),[2],41%
same,Population Fragmented Nuclei (%),[2],7%
same,Population Healthy Nuclei (%),[2],79%
same,Population Hoechst High Intensity Objects (%),[2],7%
same,Population Mitochondria Different-Phenotype (%),[2],52%
same,Population Mitotic Cells (%),[2],58%
same,Population Normal (%),[2],92%
same,Population Pyknosed Nuclei (%),[2],12%
same,Population Tubulin-Different-Phenotype (%),[2],16%
same,Total Cell Count,[2],370
same,Population Apoptotic (%),[3],33%
same,Population Fragmented Nuclei (%),[3],5%
same,Population Healthy Nuclei (%),[3],80%
same,Population Hoechst High Intensity Objects (%),[3],6%
same,Population Membrane Permeable-Phenotype (%),[3],0%
same,Population Mitochondria Different-Phenotype (%),[3],46%
same,Population Mitotic Cells (%),[3],66%
same,Population Normal (%),[3],93%
same,Population Pyknosed Nuclei (%),[3],13%
same,Population Tubulin-Different-Phenotype (%),[3],29%
same,Total Cell Count,[3],417
same,Population Apoptotic (%),[4],52%
same,Population Fragmented Nuclei (%),[4],11%
same,Population Healthy Nuclei (%),[4],75%
same,Population Hoechst High Intensity Objects (%),[4],10%
same,Population Mitochondria Different-Phenotype (%),[4],66%
same,Population Mitotic Cells (%),[4],47%
same,Population Normal (%),[4],89%
same,Population Pyknosed Nuclei (%),[4],12%
same,Population Tubulin-Different-Phenotype (%),[4],32%
same,Total Cell Count,[4],303
same,Population Apoptotic (%),[5],22%
same,Population Fragmented Nuclei (%),[5],8%
same,Population Healthy Nuclei (%),[5],81%
same,Population Hoechst High Intensity Objects (%),[5],3%
same,Population Membrane Permeable-Phenotype (%),[5],1%
same,Population Mitochondria Different-Phenotype (%),[5],18%
same,Population Mitotic Cells (%),[5],77%
same,Population Normal (%),[5],96%
same,Population Pyknosed Nuclei (%),[5],10%
same,Population Tubulin-Different-Phenotype (%),[5],18%
same,Total Cell Count,[5],637
same,Population Apoptotic (%),[6],43%
same,Population Fragmented Nuclei (%),[6],7%
same,Population Healthy Nuclei (%),[6],82%
same,Population Hoechst High Intensity Objects (%),[6],4%
same,Population Membrane Permeable-Phenotype (%),[6],0%
same,Population Mitochondria Different-Phenotype (%),[6],37%
same,Population Mitotic Cells (%),[6],56%
same,Population Normal (%),[6],95%
same,Population Tubulin-Different-Phenotype (%),[6],14%
same,Total Cell Count,[6],457
same,Population Apoptotic (%),[7],33%
same,Population Fragmented Nuclei (%),[7],8%
same,Population Healthy Nuclei (%),[7],80%
same,Population Hoechst High Intensity Objects (%),[7],5%
same,Population Membrane Permeable-Phenotype (%),[7],0%
same,Population Mitochondria Different-Phenotype (%),[7],31%
same,Population Mitotic Cells (%),[7],66%
same,Population Normal (%),[7],94%
same,Population Pyknosed Nuclei (%),[7],10%
same,Population Tubulin-Different-Phenotype (%),[7],20%
same,Total Cell Count,[7],499
same,Population Apoptotic (%),[8],50%
same,Population Fragmented Nuclei (%),[8],9%
same,Population Healthy Nuclei (%),[8],81%
same,Population Hoechst High Intensity Objects (%),[8],11%
same,Population Mitochondria Different-Phenotype (%),[8],44%
same,Population Mitotic Cells (%),[8],50%
same,Population Normal (%),[8],88%
same,Population Pyknosed Nuclei (%),[8],8%
same,Total Cell Count,[8],334
same,Population Apoptotic (%),[9],16%
same,Population Fragmented Nuclei (%),[9],13%
same,Population Healthy Nuclei (%),[9],79%
same,Population Hoechst High Intensity Objects (%),[9],1%
same,Population Membrane Permeable-Phenotype (%),[9],2%
same,Population Mitochondria Different-Phenotype (%),[9],12%
same,Population Mitotic Cells (%),[9],83%
same,Population Normal (%),[9],98%
same,Population Pyknosed Nuclei (%),[9],7%
same,Population Tubulin-Different-Phenotype (%),[9],12%
same,Total Cell Count,[9],1065
same,Population Apoptotic (%),[10],20%
same,Population Fragmented Nuclei (%),[10],11%
same,Population Healthy Nuclei (%),[10],82%
same,Population Hoechst High Intensity Objects (%),[10],2%
same,Population Membrane Permeable-Phenotype (%),[10],0%
same,Population Mitochondria Different-Phenotype (%),[10],16%
same,Population Mitotic Cells (%),[10],79%
same,Population Normal (%),[10],97%
same,Population Pyknosed Nuclei (%),[10],6%
same,Population Tubulin-Different-Phenotype (%),[10],10%
same,Total Cell Count,[10],713
same,Population Apoptotic (%),[11],29%
same,Population Fragmented Nuclei (%),[11],14%
same,Population Healthy Nuclei (%),[11],78%
same,Population Hoechst High Intensity Objects (%),[11],4%
same,Population Membrane Permeable-Phenotype (%),[11],0%
same,Population Mitochondria Different-Phenotype (%),[11],24%
same,Population Mitotic Cells (%),[11],70%
same,Population Normal (%),[11],95%
same,Population Pyknosed Nuclei (%),[11],7%
same,Population Tubulin-Different-Phenotype (%),[11],14%
same,Total Cell Count,[11],794
same,Population Apoptotic (%),[12],45%
same,Population Healthy Nuclei (%),[12],77%
same,Population Hoechst High Intensity Objects (%),[12],7%
same,Population Membrane Permeable-Phenotype (%),[12],1%
same,Population Mitochondria Different-Phenotype (%),[12],22%
same,Population Mitotic Cells (%),[12],55%
same,Population Normal (%),[12],92%
same,Population Pyknosed Nuclei (%),[12],8%
same,Population Tubulin-Different-Phenotype (%),[12],17%
same,Total Cell Count,[12],491
